Measurements from different studies.
Target: Serine/threonine-protein kinase 35 (STK35, Homo sapiens, UniProt Q8TDR2)

Compound	assay	conditions	remaining binding [%]
Cc1nccc(COC(=O)N2C[C@@H]3[C@@H](CNC(=O)c4ccc5[nH]nnc5c4)[C@@H]3C2)n1	cell-free assay, competition with immobilised ligand	1 µM	83
CN(CCCC(F)(F)F)c1nccc(-c2cnn3ncccc23)n1	binding	1 µM	100
CC1=C(C#N)[C@@H](c2ccc3[nH]nc(C)c3c2)C(C#N)=C(c2ccc(Cl)cc2)N1	cell-free assay, competition with immobilised ligand	1 µM	100
C[C@H]1CCN(c2nccc(-c3cnn4ncccc34)n2)C1	binding	1 µM	100
COc1ncc2cc3ccccc3nc2c1C#N	cell-free assay, competition with immobilised ligand	5 µM	98
CN(C)c1nccc(-c2cnc3ncccn23)n1	binding	1 µM	100
CN1CCN(c2cnc3c(C4CCN(C(=O)c5ccc(OC(F)(F)F)cc5N)CC4)ncnc3c2)CC1	cell-free assay, competition with immobilised ligand	1 µM	100
O=C(NCCCN1CCOCC1)c1ccc(Nc2nccc(-c3cc4ccccc4s3)n2)cc1	binding, competition with immobilised ligand	1 µM	92
CN(C)C(=O)Cn1cc(-c2nc(C3(c4ccc(-c5cnc(N)nc5)cc4)CC3)no2)cn1	cell-free assay, competition with immobilised ligand	1 µM	94
COc1cnc(Nc2cccc(S(N)(=O)=O)c2)nc1N1CCN(c2ccccc2)CC1	binding, competition with immobilised ligand	1 µM	100
Cc1cnn2ncc(-c3ccnc(N(C)C)n3)c2c1	binding	1 µM	100
C=CC(=O)N1CCC(C(=O)NCC(=O)N2CCN(c3nc(-c4cnc(N)nc4C(F)F)nc(N4CCOCC4)n3)CC2)CC1	binding, competition with immobilised ligand	1 µM	93
CNC(=O)[C@@H]1CC[C@@H](n2c(-c3ccc4cnccc4c3)nc3ccc(C(=O)NCc4cccc(C(N)=O)c4)cc32)C1	binding, competition with immobilised ligand	1 µM	98
COc1ccnn2ncc(-c3ccnc(N(C)C)n3)c12	binding	1 µM	95
O=C(Nc1cccnn1)N1CCC(=Cc2cccc(Oc3ccc(C(F)(F)F)cn3)c2)CC1	cell-free assay, competition with immobilised ligand	1 µM	100
O=C(c1ccc(Nc2nccc(-c3cc4ccccc4s3)n2)cc1)N1CCC(N2CCCC2)CC1	binding, competition with immobilised ligand	1 µM	100
O=C(NCC1CCOCC1)c1n[nH]cc1NC(=O)c1c(F)cccc1F	binding, competition with immobilised ligand	1 µM	92
CC1CCCN1c1nccc(-c2cnn3ncccc23)n1 (stereo not shown)	binding	1 µM	88
Cc1c[nH]c2nccc(Oc3c(F)cc(Nc4cc(Cl)nc(N)n4)cc3F)c12	cell-free assay, competition with immobilised ligand	0.1 µM	94
O=C(c1ccc(Nc2ncc(Cl)c(-c3ccc(Cl)s3)n2)cc1)N1CCC(N2CCCC2)CC1	binding, competition with immobilised ligand	1 µM	99
Cn1nc(C(F)(F)F)cc1-c1cnc(N2CCc3cc(S(=O)(=O)Nc4c(F)cc(Cl)cc4F)cc(N4CCCC4=O)c32)nc1	cell-free assay, competition with immobilised ligand	1 µM	100
N[C@@H]1CCN(c2nccc(-c3cnn4ncccc34)n2)C1	binding	1 µM	100
